Experimental data gathered from unrelated publications.
ACSL4: Long-chain-fatty-acid--CoA ligase 4 (ACSL4, Homo sapiens, UniProt O60488)
CDK7: Cyclin-dependent kinase 7 (CDK7, Homo sapiens, UniProt P50613)
MAK: Serine/threonine-protein kinase MAK (MAK, Homo sapiens, UniProt P20794)
PTGER4: Prostaglandin E2 receptor EP4 subtype (PTGER4, Homo sapiens, UniProt P35408)

O=C1NC(=O)C(Cc2ccc(N3CCN(c4ccccn4)CC3)cc2)S1 (stereo not drawn)  inhibition (ACSL4; enzyme activity; inhibitor; 10 µM): 42%
CNS(=O)(=O)c1ccc(Nc2ncc(C(F)(F)F)c(N3CCC[C@](C)(O)C3)n2)c(C)c1  remaining binding (Mitogen-activated protein kinase 7 (MAPK7, Homo sapiens, UniProt Q13164); binding; competition with immobilised ligand; 1 µM): 14%
C#Cc1cc(-c2cc(Nc3nc(N[C@@H](C)c4ccc(F)cn4)ncc3Cl)n[nH]2)ccc1C=O  inhibition (Serine/threonine-protein kinase 33 (STK33, Homo sapiens, UniProt Q9BYT3); enzyme activity; inhibitor; 0.2 µM): 7.93%
C[C@]1(O)CCCN(c2nc(Nc3ccc(S(=O)(=O)N[C@H]4CC[C@H](CN5CCN(c6ccc(C7CCC(=O)NC7=O)cc6F)CC5)CC4)cc3F)ncc2C(F)(F)F)C1 (stereo partly drawn)  remaining binding (CDK7; binding; competition with immobilised ligand; 1 µM): 85%
CCCCC(=O)Nc1ccc(-c2ccc3ncn(CCC)c(=O)c3c2)cn1  remaining binding (MAK; binding; competition with immobilised ligand; 0.5 µM): 71%
O=C(/C=C/c1ccc(O)c(O)c1)O[C@H](Cc1ccc(O)c(O)c1)C(=O)O  ΔTm (Peroxiredoxin-1 (PRDX1, Homo sapiens, UniProt Q06830); thermal stability; DSF; 800 µM): 9.31 °C
NC/C(=C\F)COc1cccc(Cn2c(=S)[nH]c(=O)c3[nH]cnc32)c1  inhibition (PTGER4; ligand displacement; radioligand; 10 µM): < 50%
CN1CCc2c(c3ccccc3n2Cc2ccc(C(=O)NO)cc2)C1  inhibition (Protein deacetylase HDAC6 (HDAC6, Homo sapiens, UniProt Q9UBN7); enzyme activity; inhibitor; fluorescence; 0.5 µM): 94.8%
CC1(COc2ccc(CC3SC(=O)NC3=O)cc2)CCCCC1 (stereo not drawn)  inhibition (ACSL4; enzyme activity; inhibitor; 10 µM): 20%
Cc1cc(S(=O)(=O)N[C@H]2CC[C@H](CN3CCN(c4ccc(C5CCC(=O)NC5=O)cc4F)CC3)CC2)ccc1Nc1ncc(C(F)(F)F)c(N2CCC[C@](C)(O)C2)n1 (stereo partly drawn)  remaining binding (CDK7; binding; competition with immobilised ligand; 1 µM): 55%
CCN1/C(=C/C(C)=O)Sc2ccc(F)cc21  inhibition (PTGER4; ligand displacement; radioligand; 10 µM): 4.39%
C1=C/COCc2cc(ccc2OCCN2CCCC2)Nc2nccc(n2)-c2cccc(c2)COC/1  remaining binding (MAK; binding; 0.1 µM): 100%
